Measured values reported in ChEMBL document CHEMBL2146421, “Synthesis and anticonvulsant activity of some new thiazolo[3,2-a][1,3]diazepine, benzo[d]thiazolo[5,2-a][12,6]diazepine and benzo[d]oxazolo[5,2-a][12,6]diazepine analogues” (Eur J Med Chem, 2011).

Tests used:
[1] = Toxicity in Swiss albino mouse assessed as mortality at 0.375 mmol/kg, ip measured 7 to 11 mins before pentylenetetrazole challenge; type: organism-based; conditions: in vivo, read-out: Activity
Procedure, shortened: (§1)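 Compounds given i.p. at 3.0, 1.5, 0.75 and 0.375 mmol/kg to 6 mice per compound. Deaths occurring before the PTZ injection were recorded. PTZ (83 mg/kg s.c.) followed 30 min after compound dosing.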

Mus musculus [2] = assay: Hypnotic activity in Swiss albino mouse assessed as righting reflex at 0.75 mmol/kg, ip; type: ADME, organism-based; conditions: in vivo
Mus musculus [3] = assay: Anticonvulsant activity in Swiss albino mouse assessed as protection against pentylenetetrazole-induced convulsion at 0.375 mmol/kg, ip treated after 30 mins of pentylenetetrazole measured for 30 mins; type: functional
Mus musculus [4] = assay: Anticonvulsant activity in Swiss albino mouse assessed as protection against pentylenetetrazole-induced convulsion at 0.75 mmol/kg, ip treated after 30 mins of pentylenetetrazole measured for 30 mins; type: functional
[5] = Toxicity in Swiss albino mouse assessed as mortality at 0.75 mmol/kg, ip measured 7 to 11 mins before pentylenetetrazole challenge; type: organism-based; conditions: in vivo, read-out: Activity; procedure, shortened: as §1
Mus musculus [6] = assay: Neurotoxicity in Swiss albino mouse assessed as inability to climb up backwards in a glass tube within 30 seconds at 1.5 mmol/kg, ip measured after 15 and 25 mins by Chimney test; type: toxicity, organism-based; conditions: in vivo
Procedure, shortened: (§2)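 Chimney test: 15 and 25 min after i.p. dosing (3.0, 1.5, 0.75, 0.375 mmol/kg), inability of mice to climb backwards up a glass tube 25 cm long, 3 cm inner diameter, within 30 s recorded as neurological deficit.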

Mus musculus [7] = assay: Neurotoxicity in Swiss albino mouse assessed as effect on motor activity at 0.375 mmol/kg, ip after 30 mins; type: toxicity, organism-based; conditions: in vivo, 0.5 h
Procedure, shortened: (§3)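 Motor activity measured with an activity meter at 0 and 30 min after i.p. dosing, zero time taken as 100%.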

Mus musculus [8] = assay: Anticonvulsant activity in Swiss albino mouse assessed as protection against pentylenetetrazole-induced convulsion at 1.5 mmol/kg, ip treated after 30 mins of pentylenetetrazole measured for 30 mins; type: functional
Mus musculus [9] = assay: Neurotoxicity in Swiss albino mouse assessed as inability to climb up backwards in a glass tube within 30 seconds at 0.375 mmol/kg, ip measured after 15 and 25 mins by Chimney test; type: toxicity, organism-based; conditions: in vivo; procedure, shortened: as §2
Mus musculus [10] = assay: Neurotoxicity in Swiss albino mouse assessed as effect on motor activity at 1.5 mmol/kg, ip after 30 mins; type: toxicity, organism-based; conditions: in vivo, 0.5 h; procedure, shortened: as §3
Mus musculus [11] = assay: Hypnotic activity in Swiss albino mouse assessed as righting reflex at 1.5 mmol/kg, ip; type: ADME, organism-based; conditions: in vivo
Mus musculus [12] = assay: Neurotoxicity in Swiss albino mouse assessed as inability to climb up backwards in a glass tube within 30 seconds at 0.75 mmol/kg, ip measured after 15 and 25 mins by Chimney test; type: toxicity, organism-based; conditions: in vivo; procedure, shortened: as §2
Mus musculus [13] = assay: Hypnotic activity in Swiss albino mouse assessed as righting reflex at 0.375 mmol/kg, ip; type: ADME, organism-based; conditions: in vivo
Mus musculus [14] = assay: Neurotoxicity in Swiss albino mouse assessed as effect on motor activity at 0.75 mmol/kg, ip after 30 mins; type: toxicity, organism-based; conditions: in vivo, 0.5 h; procedure, shortened: as §3
[15] = Toxicity in Swiss albino mouse assessed as mortality at 1.5 mmol/kg, ip measured 7 to 11 mins before pentylenetetrazole challenge; type: organism-based; conditions: in vivo, read-out: Activity; procedure, shortened: as §1
Mus musculus [16] = assay: Neurotoxicity in Swiss albino mouse assessed as inability to climb up backwards in a glass tube within 30 seconds at 1.38 mmol/kg, ip measured after 15 and 25 mins by Chimney test; type: toxicity, organism-based; conditions: in vivo
Procedure, shortened: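 Chimney test: at 15 and 25 min after dosing, inability of mice to climb backwards up a glass tube (25 cm long, 3 cm inner diameter) within 30 s was scored as neurological deficit.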

Mus musculus [17] = assay: Anticonvulsant activity in Swiss albino mouse assessed as protection against pentylenetetrazole-induced convulsion at 1.38 mmol/kg, ip treated after 30 mins of pentylenetetrazole measured for 30 mins; type: functional
[18] = Toxicity in Swiss albino mouse assessed as mortality at 1.38 mmol/kg, sc; type: organism-based; conditions: in vivo, read-out: Activity
Mus musculus [19] = assay: Neurotoxicity in Swiss albino mouse assessed as effect on motor activity at 3 mmol/kg, ip after 30 mins; type: toxicity, organism-based; conditions: in vivo, 0.5 h; procedure, shortened: as §3
[20] = Toxicity in ip dosed Swiss albino mouse assessed as sedative effect; type: organism-based; conditions: in vivo
Mus musculus [21] = assay: Anticonvulsant activity in Swiss albino mouse assessed as protection against maximal electroshock-induced convulsion at 3.0 mmol/kg, ip […]; type: functional
Procedure, shortened: (§4)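 Test agent given i.p. to mice; 30 min later electric shock applied through the ears, animals released immediately to observe maximal seizure; percentage protected recorded (10 animals per dose in dose-response runs).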

Mus musculus [22] = assay: Anticonvulsant activity in Swiss albino mouse assessed as protection against bicuculline-induced convulsion at 0.75 mmol/kg, ip […] measured for 30 mins; type: functional
Procedure, shortened: (§5)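 Mice (6 per compound) dosed i.p.; 30 min later given bicuculline 1 mg/kg s.c. (freshly dissolved in 1 ml warmed 0.1 N HCl, made up with 0.9% NaCl), then observed 30 min; percentage anticonvulsion (animals protected) calculated. Dose-response runs used 10 animals per dose.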

Mus musculus [23] = assay: Anticonvulsant activity in Swiss albino mouse assessed as protection against picrotoxin-induced convulsion at 1.5 mmol/kg, ip […] measured for 30 mins; type: functional
Procedure, shortened: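 Test compound given i.p.; 30 min later, picrotoxin 3.15 mg/kg s.c. was injected. Picrotoxin was freshly dissolved in 1 ml warmed 0.1 N HCl and made up with 0.9% NaCl. Each dose was tested in 10 animals and the percentage of mice protected from clonic convulsions was recorded.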

Mus musculus [24] = assay: Anticonvulsant activity in Swiss albino mouse assessed as protection against maximal electroshock-induced convulsion at 0.75 mmol/kg, ip […]; type: functional; procedure, shortened: as §4
Mus musculus [25] = assay: Neurotoxicity in Swiss albino mouse assessed as inability to climb up backwards in a glass tube within 30 seconds at 3 mmol/kg, ip measured after 15 and 25 mins by Chimney test; type: toxicity, organism-based; conditions: in vivo; procedure, shortened: as §2
Mus musculus [26] = assay: Anticonvulsant activity in Swiss albino mouse assessed as protection against bicuculline-induced convulsion at 3.0 mmol/kg, ip […] measured for 30 mins; type: functional; procedure, shortened: as §5
Mus musculus [27] = assay: Anticonvulsant activity in Swiss albino mouse assessed as protection against bicuculline-induced convulsion at 1.5 mmol/kg, ip […] measured for 30 mins; type: functional; procedure, shortened: as §5
Mus musculus [28] = species on record: Mus musculus; assay: Protective index, ratio of TD50 for Swiss albino mouse to ED50 for anticonvulsant activity in Swiss albino mouse; type: functional
Procedure, shortened: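 TD50 (median sedative dose) divided by ED50 (median effective dose), from dose-response curves at 10 mice per dose; 95% confidence limits given.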

Mus musculus [29] = assay: Anticonvulsant activity in Swiss albino mouse assessed as protection against pentylenetetrazole-induced convulsion at 3 mmol/kg, ip treated after 30 mins of pentylenetetrazole measured for 30 mins; type: functional
[30] = Toxicity in Swiss albino mouse assessed as mortality at 3 mmol/kg, ip measured 7 to 11 mins before pentylenetetrazole challenge; type: organism-based; conditions: in vivo, read-out: Activity; procedure, shortened: as §1
Mus musculus [31] = assay: Anticonvulsant activity in ip dosed Swiss albino mouse assessed as protection against maximal electroshock-induced convulsion; type: functional; procedure, shortened: as §4
Mus musculus [32] = assay: Hypnotic activity in Swiss albino mouse assessed as righting reflex at 3 mmol/kg, ip; type: ADME, organism-based; conditions: in vivo
Mus musculus [33] = assay: Anticonvulsant activity in Swiss albino mouse assessed as protection against maximal electroshock-induced convulsion at 1.5 mmol/kg, ip […]; type: functional
Procedure, shortened: (§6)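 Test compound given i.p. to mice; 30 min later, electric shock was applied through the ears while the mice were hand-restrained. The mice were then released to observe the maximal seizure. Each dose was tested in 10 animals and the percentage protected was recorded.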

[34] = Toxicity in Swiss albino mouse by Spearman-Karber method; type: organism-based; conditions: in vivo
Procedure, shortened: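 LD50 in mice was determined by the Spearman–Karber method, with doses chosen at equal logarithmic intervals. 95% confidence limits were reported.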

Mus musculus [35] = assay: Neurotoxicity in Swiss albino mouse assessed as inability to climb up backwards in a glass tube within 30 seconds at 0.37 mmol/kg, ip measured after 15 and 25 mins by Chimney test; type: toxicity, organism-based; conditions: in vivo; procedure, shortened: as §2
Mus musculus [36] = assay: Anticonvulsant activity in Swiss albino mouse assessed as protection against bicuculline-induced convulsion at 0.37 mmol/kg, ip […] measured for 30 mins; type: functional; procedure, shortened: as §5
Mus musculus [37] = assay: Anticonvulsant activity in Swiss albino mouse assessed as protection against maximal electroshock-induced convulsion at 0.37 mmol/kg, ip […]; type: functional; procedure, shortened: as §6
Mus musculus [38] = assay: Anticonvulsant activity in Swiss albino mouse assessed as protection against pentylenetetrazole-induced convulsion at 0.37 mmol/kg, ip treated 30 mins before pentylenetetrazole measured for 30 mins
[39] = Therapeutic index, ratio of LD50 for Swiss albino mouse to ED50 for anticonvulsant activity in Swiss albino mouse; type: organism-based; conditions: in vivo, read-out: Ratio LD50/ED50
Procedure, shortened: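 TI was calculated as LD50/ED50. ED50 came from dose-response curves in 10 mice per dose. LD50 was determined by the Spearman–Karber method, with doses at equal logarithmic intervals.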

O=C1CCCN2C=C(Br)SC2=N1
mortality [1]: 0%
Activity (Mus musculus [2]): 0%
Activity (Mus musculus [3]): 0%
Activity (Mus musculus [4]): 0%
mortality [5]: 0%
Activity (Mus musculus [6]): 80%
Activity (Mus musculus [7]): 15%
Activity (Mus musculus [8]): 30%
Activity (Mus musculus [9]): 10%
Activity (Mus musculus [10]): 12%
Activity (Mus musculus [11]): 30%
Activity (Mus musculus [12]): 40%
Activity (Mus musculus [13]): 0%
Activity (Mus musculus [14]): 13%
mortality [15]: 0%

CCCC(CCC)C(=O)[O-].[Na+] [VALPROATE SODIUM]
Activity (Mus musculus [16]): 100%
Activity (Mus musculus [17]): 100%
mortality [18]: 0%

O=C1CCCN2C(=N1)Oc1ccc(Cl)cc12
Activity (Mus musculus [19]): 80%
TD50 [20]: 355 mg/kg
Activity (Mus musculus [21]): 70%
Activity (Mus musculus [2]): 0%
Activity (Mus musculus [22]): 20%
Activity (Mus musculus [23]): 40%
Activity (Mus musculus [24]): 0%
Activity (Mus musculus [25]): 100%
Activity (Mus musculus [26]): 100%
Activity (Mus musculus [27]): 50%
Ratio TD50/ED50 (Mus musculus [28]): 1.41
Activity (Mus musculus [4]): 33%
Activity (Mus musculus [29]): 100%
mortality [30]: 0%
ED50 (Mus musculus [31]): 251 mg/kg
Activity (Mus musculus [32]): 17%
mortality [5]: 0%
Activity (Mus musculus [33]): 10%
Activity (Mus musculus [6]): 50%
LD50 [34]: 537 mg/kg
Activity (Mus musculus [35]): 0%
Activity (Mus musculus [36]): 0%
Activity (Mus musculus [37]): 0%
Activity (Mus musculus [8]): 67%
Activity (Mus musculus [38]): 0%
Activity (Mus musculus [10]): 50%
Activity (Mus musculus [11]): 0%
Activity (Mus musculus [12]): 17%
selectivity ratio [39]: 2.14
Activity (Mus musculus [14]): 33%
mortality [15]: 0%

S=C1CCCN2C=CSC2=N1
mortality [1]: 0%
Activity (Mus musculus [2]): 0%
Activity (Mus musculus [3]): 0%
Activity (Mus musculus [4]): 0%
mortality [5]: 10%
Activity (Mus musculus [6]): 100%
Activity (Mus musculus [7]): 30%
Activity (Mus musculus [8]): 0%
Activity (Mus musculus [9]): 10%
Activity (Mus musculus [10]): 11%
Activity (Mus musculus [11]): 0%
Activity (Mus musculus [12]): 30%
Activity (Mus musculus [13]): 0%
Activity (Mus musculus [14]): 26%
mortality [15]: 50%
